Assay outcomes: PubChem BioAssay, Broad Institute
AF4-AF9 inh = inhibitors of AF4 peptide binding to AF9, primary screen, biochemical, AlphaScreen, biotin-AF4 peptide, FLAG-AF9, single point | Protein AF-9 (Homo sapiens), P42568 | inhibition, % at 10 µM | 0.47% of 350,000 active | AID 651704, 2012;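 active = every replicate reaching a set inhibition limit, whatever the replicate mean, cut at about 25% in these data; inconclusive = mean inhibition reaches that limit but some replicates miss it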;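 also: 0% = plate neutral control median and 100% = total signal loss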
RAD54 branch = inhibitors of human RAD54 branch migration, primary screen, biochemical, fluorescence, single point | DNA repair and recombination protein RAD54-like (Homo sapiens), Q92698 | AID 602329, 2012 | RAD54 Holliday junction branch migration, FAM/BHQ fluorescence | inhibition, % at 10.4 µM | 0.14% of 360,000 active;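 active = mean normalized replicate activity at least 40 and at least half of replicates scoring 40 or more; inconclusive = only one of the two criteria met; inactive = mean below 40 and under half of replicates reaching 40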;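 also: 0% = median of neutral control wells and 100% = median of positive control wells; inhibitors cause a drop in the FAM fluorescence signal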
Target sequence (Q92698 whole entry, looked up): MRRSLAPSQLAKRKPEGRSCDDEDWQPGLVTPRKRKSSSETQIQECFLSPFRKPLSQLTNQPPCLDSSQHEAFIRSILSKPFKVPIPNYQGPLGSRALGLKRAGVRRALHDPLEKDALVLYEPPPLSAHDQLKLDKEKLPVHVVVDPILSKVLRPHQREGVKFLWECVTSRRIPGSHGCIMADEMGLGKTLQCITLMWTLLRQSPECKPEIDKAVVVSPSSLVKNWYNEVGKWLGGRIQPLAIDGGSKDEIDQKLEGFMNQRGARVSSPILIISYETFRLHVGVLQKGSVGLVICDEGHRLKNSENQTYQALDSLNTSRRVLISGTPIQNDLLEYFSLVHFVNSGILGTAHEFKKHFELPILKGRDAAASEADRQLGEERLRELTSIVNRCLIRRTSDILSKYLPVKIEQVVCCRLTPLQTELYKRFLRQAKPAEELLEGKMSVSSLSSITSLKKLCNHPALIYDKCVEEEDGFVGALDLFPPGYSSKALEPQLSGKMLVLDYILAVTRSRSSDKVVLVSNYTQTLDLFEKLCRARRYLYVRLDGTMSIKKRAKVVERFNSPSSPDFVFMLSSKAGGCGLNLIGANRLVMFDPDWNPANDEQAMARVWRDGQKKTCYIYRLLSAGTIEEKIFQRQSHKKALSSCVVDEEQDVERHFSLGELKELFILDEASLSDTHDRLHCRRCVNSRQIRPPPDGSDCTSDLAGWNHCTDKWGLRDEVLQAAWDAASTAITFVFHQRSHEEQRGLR
E-selectin induc = E-selectin induction in HUVECs, primary screen, imaging, HUVEC, immunofluorescence imaging, single point. normalized: neutral wells 0, TNF-alpha wells 100. 0.37% of 260,000 active. AID 686992, 2013. activation, % at 7.58 µM. P16581;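 active = mean E-selectin-positive cell signal at least 10% of the positive control, reached in at least 60% of replicates, without over 20% cell loss; inconclusive = no rule given, readout overlaps actives, possibly toxicity-flagged; inactive = the rest, including those meeting only one limit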
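Assay system: HUVEC primary endothelial cells. Input: 3,000 HUVEC seeded per well. Doses: one compound dose added by pin transfer. Read-out basis: % PE-positive cells. Benchmarks: TNF-alpha high, DMSO low. Detection: immunofluorescence imaging. Buffer or medium: EGM-2, gelatin.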
INS-1E GSIS act = GLuc luminescence reporter in INS-1E cells, primary screen for activators of glucose-dependent secretion of insulin; activation, % at 16.6 µM; INS-1E GLuc reporter insulin secretion, 2-3 h; AID 743287, 2014; 0.61% of 370,000 active;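 active = lowest replicate activation of at least 40%, so every replicate reaches that level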;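 also: 0% = median of neutral control wells and 100% = median of IBMX positive control wells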
RAD52 anneal inh = RAD52 DNA annealing inhibitors, primary screen, biochemical, FRET, single point, set 2; DNA repair protein RAD52 homolog (Homo sapiens), P43351; recombinant RAD52 DNA annealing, FRET fluorescence; inhibition, % at 18.7 µM; 0.46% of 360,000 active;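 active = every replicate showing at least 50% inhibition; inconclusive = mean inhibition at least 50% but not in every replicate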
Ecoli rRNA inh = reduced GFP signal of wild-type E. coli, primary screen, bacterial rRNA inhibitor project, GFP/RFP fluorescence, OD600, single point | E. coli WT GFP vs humanized-ribosome RFP mutants, 24 h; stronger effect = lower value; DMSO median 0, no signal -100 | GFP signal change (wild-type ribosome), % (test concentration not listed) | 1.6% of 350,000 active | AID 720706, 2013;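 active = significant combined selectivity score with lowered wild-type GFP, culture density cut under 30%, mutant RFP and density less affected; inactive = any of these conditions unmet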
* = called active by the depositor; ? = inconclusive; / = no result given. The list is not random: actives were taken first. Their share in the collection is about 2.6%.

SMILES	AF4-AF9 inh	RAD54 branch	E-selectin induc	INS-1E GSIS act	RAD52 anneal inh	Ecoli rRNA inh
CC(C)NC(=O)N(C)C[C@H]1Oc2ccc(NC(=O)Nc3ccc4c(c3)OCO4)cc2C(=O)N([C@@H](C)CO)C[C@H]1C	-1	-9	-3	18	3	5
COc1ccc(CCNc2oc(-c3ccc(OC)c(OC)c3)nc2P(=O)(OC)OC)cc1OC	/	/	/	68*	/	/
COC(=O)C1=C(C)N(Cc2ccccc2)C(=S)NC1c1cccc(OC)c1 (stereo unspecified)	/	/	4	-20	-12	-29*
C[C@H](CO)N1C[C@H](C)[C@@H](CN(C)Cc2ccncc2)Oc2c(NC(=O)C3CCOCC3)cccc2C1=O	-15	-3	-6	8	11	-2
CCN(CC)S(=O)(=O)c1cccc(-c2n[nH]c(=S)n2/N=C/c2ccc(OC)cc2)c1	/	/	0	33	/	/
Cc1nc2c(=O)n(C)c(=O)n(C)c2nc1Cl	-1	/	/	96*	8	-15
Cc1ccc(-n2c(C(C)C)nc3oc4ccccc4c(=O)c3c2=O)cc1	-2	/	3	1	-1	-32*
O=C(c1cc(COc2c(F)cccc2F)on1)N1C[C@H]2CC[C@H]1C2	0	9	0	3	-9	-20*
CCN(CC)S(=O)(=O)c1cccc(NC(=O)COc2ccc(C#N)cc2OC)c1	/	/	/	-4	/	/
COc1ccc(NC(=O)Nc2ccc3c(c2)C(=O)N([C@H](C)CO)C[C@H](C)[C@H](CN(C)S(=O)(=O)c2ccc(Cl)cc2)O3)cc1	2	-4	5	10	0	-1
CC1(C)Cc2ccccc2-c2nc(NCCCO)[nH]c(=O)c21	?	4	0	5	2	-43*
Cc1nc2ccc(NC(=O)NC(=O)c3c(Cl)cccc3Cl)cc2o1	1	/	64*	9	-18	14
C[C@H](CO)N1C[C@H](C)[C@H](CN(C)C)Oc2ccc(NC(=O)Cc3ccccc3)cc2C1=O	-2	18	/	0	-1	4
COc1ccc(OC)c(N)c1	/	2	/	/	/	/
CCOC(=O)c1sc(-c2ccc(Cl)cc2Cl)nc1O	3	/	/	-2	-15	-29*
COc1ccccc1NC(=O)C(C)OC(=O)C1CC(=O)N(c2ccc3c(c2)OCCO3)C1 (stereo unspecified)	0	0	107*	-2	4	-8
N#Cc1c(Cl)nsc1NN	51*	/	/	-8	-42	-7
COc1ccc(NC(=O)N[C@H]2CC[C@@H](CCNS(=O)(=O)c3ccccc3F)O[C@@H]2CO)cc1	2	4	0	6	-7	-5
COc1ccc(CC(=O)OCC(=O)c2c(N)n(C)c(=O)n(C)c2=O)cc1OC	?	-8	/	18	0	3
COc1ccc(C(=O)c2cc([N+](=O)[O-])ccc2N2CCOCC2)cc1	13	/	5	0	-15	-19*
COc1cccc(C=C2Cc3ccccc3C2=O)c1	4	/	0	17	2	-17*
CC1CC1C(=O)Nc1cc(C(F)(F)F)ccc1N1CCOCC1 (stereo unspecified)	-2	11	/	48*	-8	6
